# Measured values published in ChEMBL document CHEMBL2086354, “Testing the promiscuity of commercial kinase inhibitors against the AGC kinase group using a split-luciferase screen” (J Med Chem, 2012).
# Calls of active or inactive are those of the source. No cut-off for these calls is given here.
# Legend:
# [1] = target: Aurora kinase B (Homo sapiens) (UniProt Q96GD4); experiment: Inhibition of Aurora kinase B at 10 uM by luciferase assay
# How it was run: (§1)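 Cell-free split-luciferase competitive binding assay. Cfluc-kinase fusion mRNA was co-translated with Fos-Nfluc mRNA in rabbit reticulocyte lysate at 30 °C for 90 min, frozen at −80 °C overnight and thawed on ice. Lysate held tracer 2 at 120 nM final and inhibitor at 10 μM final (DMSO), 1 h at room temperature. Luciferin reagent was added and luminescence read (1 s integration), in duplicate.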
# [2] = target: Protein kinase C eta type (Homo sapiens) (UniProt P24723); experiment: Inhibition of Protein kinase C eta type at 10 uM by luciferase assay; how it was run: as §1
# [3] = target: T1, Aurora kinase C (Homo sapiens) (UniProt Q9UQB9); experiment: Inhibition of Aurora kinase C at 10 uM by luciferase assay; how it was run: as §1
# T1 sequence (whole entry): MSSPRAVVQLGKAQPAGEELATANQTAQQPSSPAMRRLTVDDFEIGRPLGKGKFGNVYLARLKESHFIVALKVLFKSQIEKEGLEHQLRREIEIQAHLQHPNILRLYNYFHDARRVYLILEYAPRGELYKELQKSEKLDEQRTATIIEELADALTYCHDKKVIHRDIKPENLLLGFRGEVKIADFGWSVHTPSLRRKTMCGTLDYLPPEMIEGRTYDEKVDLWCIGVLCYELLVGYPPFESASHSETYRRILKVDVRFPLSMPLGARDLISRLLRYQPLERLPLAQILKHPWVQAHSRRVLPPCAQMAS
# [4] = target: Protein kinase C gamma type (Homo sapiens) (UniProt P05129); experiment: Inhibition of Protein kinase C gamma type at 10 uM by luciferase assay
# How it was run: (§2)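 Cell-free split-firefly-luciferase competitive binding assay: Cfluc-kinase fusion mRNA co-translated with Fos-Nfluc mRNA in rabbit reticulocyte lysate, 30 °C for 90 min, then frozen at −80 °C and thawed on ice. Luminescence read after luciferin reagent, in duplicate. Percent inhibition = 1 − (background-subtracted signal ÷ DMSO positive control).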
# [5] = target: Protein kinase C theta type (Homo sapiens) (UniProt Q04759); experiment: Inhibition of Protein kinase C theta type at 10 uM by luciferase assay; how it was run: as §1
# [6] = target: RAC-beta serine/threonine-protein kinase (Homo sapiens) (UniProt P31751); experiment: Inhibition of AKT2 at 10 uM by luciferase assay; how it was run: as §2
# [7] = target: RAC-gamma serine/threonine-protein kinase (Homo sapiens) (UniProt Q9Y243); experiment: Inhibition of AKT3 at 10 uM by luciferase assay; how it was run: as §2
# [8] = target: T2, Protein kinase C epsilon type (Homo sapiens) (UniProt Q02156); experiment: Inhibition of Protein kinase C epsilon type at 10 uM by luciferase assay; how it was run: as §2
# T2 sequence (whole entry): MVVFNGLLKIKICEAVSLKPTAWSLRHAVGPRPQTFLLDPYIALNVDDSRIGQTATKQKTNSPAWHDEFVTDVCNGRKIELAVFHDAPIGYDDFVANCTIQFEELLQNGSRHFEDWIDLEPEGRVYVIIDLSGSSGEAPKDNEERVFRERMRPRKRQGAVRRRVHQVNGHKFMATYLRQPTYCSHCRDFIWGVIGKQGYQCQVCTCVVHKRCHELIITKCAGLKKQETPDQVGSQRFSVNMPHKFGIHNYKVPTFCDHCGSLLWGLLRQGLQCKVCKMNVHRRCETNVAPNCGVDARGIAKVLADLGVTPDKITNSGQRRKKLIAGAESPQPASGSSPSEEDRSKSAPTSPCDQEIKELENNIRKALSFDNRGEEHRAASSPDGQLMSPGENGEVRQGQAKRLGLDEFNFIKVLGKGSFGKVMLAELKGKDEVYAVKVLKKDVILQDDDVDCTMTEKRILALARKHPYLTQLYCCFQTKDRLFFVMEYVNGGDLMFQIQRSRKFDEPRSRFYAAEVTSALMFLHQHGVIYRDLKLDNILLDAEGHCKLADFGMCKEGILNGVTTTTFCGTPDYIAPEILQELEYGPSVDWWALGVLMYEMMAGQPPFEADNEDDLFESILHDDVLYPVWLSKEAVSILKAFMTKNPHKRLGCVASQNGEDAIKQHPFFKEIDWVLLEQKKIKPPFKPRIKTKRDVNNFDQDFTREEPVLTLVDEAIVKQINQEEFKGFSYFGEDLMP
# [9] = target: RAC-alpha serine/threonine-protein kinase (Homo sapiens) (UniProt P31749); experiment: Inhibition of AKT1 at 10 uM by luciferase assay; how it was run: as §2
# [10] = target: T3, Serine/threonine-protein kinase Sgk2 (Homo sapiens) (UniProt Q9HBY8); experiment: Inhibition of SGK2 at 10 uM by luciferase assay; how it was run: as §1
# T3 sequence (whole entry): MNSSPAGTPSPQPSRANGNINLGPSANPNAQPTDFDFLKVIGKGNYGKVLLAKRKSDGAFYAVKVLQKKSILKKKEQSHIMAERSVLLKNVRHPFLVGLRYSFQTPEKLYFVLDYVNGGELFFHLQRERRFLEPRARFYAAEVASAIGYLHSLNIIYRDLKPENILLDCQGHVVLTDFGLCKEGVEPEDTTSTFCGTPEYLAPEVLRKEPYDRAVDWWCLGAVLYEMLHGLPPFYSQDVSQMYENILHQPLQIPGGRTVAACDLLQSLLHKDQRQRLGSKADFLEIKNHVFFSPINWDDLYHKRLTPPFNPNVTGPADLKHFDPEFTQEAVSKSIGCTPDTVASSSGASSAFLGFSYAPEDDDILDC
# [11] = target: Protein kinase C delta type (Homo sapiens) (UniProt Q05655); experiment: Inhibition of Protein kinase C delta type at 10 uM by luciferase assay; how it was run: as §2
# [12] = target: T4, cAMP-dependent protein kinase catalytic subunit PRKX (Homo sapiens) (UniProt P51817); experiment: Inhibition of PRKX at 10 uM by luciferase assay; how it was run: as §1
# T4 sequence (whole entry): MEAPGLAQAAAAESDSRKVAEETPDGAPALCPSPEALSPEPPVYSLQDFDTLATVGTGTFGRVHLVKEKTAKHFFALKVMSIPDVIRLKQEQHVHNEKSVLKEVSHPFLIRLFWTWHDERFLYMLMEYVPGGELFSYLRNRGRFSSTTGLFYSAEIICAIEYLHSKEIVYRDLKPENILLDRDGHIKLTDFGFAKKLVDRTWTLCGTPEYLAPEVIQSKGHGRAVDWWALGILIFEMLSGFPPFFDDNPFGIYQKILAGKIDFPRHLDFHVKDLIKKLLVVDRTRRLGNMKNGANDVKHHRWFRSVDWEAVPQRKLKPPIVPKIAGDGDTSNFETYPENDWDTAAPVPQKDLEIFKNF
# [13] = target: T5, Serine/threonine-protein kinase Sgk3 (Homo sapiens) (UniProt Q96BR1); experiment: Inhibition of SGK3 at 10 uM by luciferase assay; how it was run: as §1
# T5 sequence (whole entry): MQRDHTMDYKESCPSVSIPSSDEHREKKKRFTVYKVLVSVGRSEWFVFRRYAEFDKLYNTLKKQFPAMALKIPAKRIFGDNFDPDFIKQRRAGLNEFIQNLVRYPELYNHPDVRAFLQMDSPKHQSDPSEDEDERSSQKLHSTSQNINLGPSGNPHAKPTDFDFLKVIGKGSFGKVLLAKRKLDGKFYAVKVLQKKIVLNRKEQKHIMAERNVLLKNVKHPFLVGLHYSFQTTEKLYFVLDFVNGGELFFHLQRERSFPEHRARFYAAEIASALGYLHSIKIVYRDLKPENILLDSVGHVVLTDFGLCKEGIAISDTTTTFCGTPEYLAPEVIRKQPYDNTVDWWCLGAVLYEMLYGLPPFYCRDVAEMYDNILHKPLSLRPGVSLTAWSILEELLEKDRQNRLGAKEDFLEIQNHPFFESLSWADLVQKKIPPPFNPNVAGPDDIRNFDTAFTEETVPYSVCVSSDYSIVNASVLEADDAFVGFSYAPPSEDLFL
# [14] = Inhibition of Protein kinase A at 10 uM by luciferase assay; how it was run: as §1
# [15] = target: T6, Myotonin-protein kinase (Homo sapiens) (UniProt Q09013); experiment: Inhibition of DMPK at 10 uM by luciferase assay; how it was run: as §1
# T6 sequence (whole entry): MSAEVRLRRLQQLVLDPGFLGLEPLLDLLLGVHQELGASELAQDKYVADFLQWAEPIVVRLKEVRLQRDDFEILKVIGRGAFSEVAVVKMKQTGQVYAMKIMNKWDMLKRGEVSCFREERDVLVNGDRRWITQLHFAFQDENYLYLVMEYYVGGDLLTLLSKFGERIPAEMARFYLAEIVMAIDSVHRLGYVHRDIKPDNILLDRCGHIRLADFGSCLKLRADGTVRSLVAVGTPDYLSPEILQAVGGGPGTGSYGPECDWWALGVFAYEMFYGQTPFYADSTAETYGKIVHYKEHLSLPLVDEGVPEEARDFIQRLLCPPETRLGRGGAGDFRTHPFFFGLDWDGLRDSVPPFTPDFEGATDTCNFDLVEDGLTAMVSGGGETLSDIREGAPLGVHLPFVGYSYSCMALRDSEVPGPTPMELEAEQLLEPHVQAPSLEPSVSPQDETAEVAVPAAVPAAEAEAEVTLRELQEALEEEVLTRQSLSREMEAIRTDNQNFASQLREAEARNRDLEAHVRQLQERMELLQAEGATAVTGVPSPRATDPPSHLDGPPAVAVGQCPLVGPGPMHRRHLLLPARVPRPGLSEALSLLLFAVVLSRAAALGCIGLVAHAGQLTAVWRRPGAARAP
# [16] = target: Serine/threonine-protein kinase 32B (Homo sapiens) (UniProt Q9NY57); experiment: Inhibition of STK32B at 10 uM by luciferase assay; how it was run: as §1
# Sequence of Serine/threonine-protein kinase 32B (Homo sapiens) (Q9NY57 whole entry): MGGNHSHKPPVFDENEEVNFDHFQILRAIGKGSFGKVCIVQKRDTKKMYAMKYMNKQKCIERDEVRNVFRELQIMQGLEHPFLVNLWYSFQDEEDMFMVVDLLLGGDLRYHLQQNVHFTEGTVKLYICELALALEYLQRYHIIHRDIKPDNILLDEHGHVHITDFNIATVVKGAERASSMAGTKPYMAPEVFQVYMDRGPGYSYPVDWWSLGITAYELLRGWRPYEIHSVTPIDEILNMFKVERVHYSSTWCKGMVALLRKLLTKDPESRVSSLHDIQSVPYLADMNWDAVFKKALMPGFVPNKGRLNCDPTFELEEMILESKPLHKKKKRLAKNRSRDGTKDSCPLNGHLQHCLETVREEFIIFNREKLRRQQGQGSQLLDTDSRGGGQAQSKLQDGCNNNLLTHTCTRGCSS
# Sequence of Aurora kinase B (Homo sapiens) (Q96GD4 whole entry, the tested form may be a part): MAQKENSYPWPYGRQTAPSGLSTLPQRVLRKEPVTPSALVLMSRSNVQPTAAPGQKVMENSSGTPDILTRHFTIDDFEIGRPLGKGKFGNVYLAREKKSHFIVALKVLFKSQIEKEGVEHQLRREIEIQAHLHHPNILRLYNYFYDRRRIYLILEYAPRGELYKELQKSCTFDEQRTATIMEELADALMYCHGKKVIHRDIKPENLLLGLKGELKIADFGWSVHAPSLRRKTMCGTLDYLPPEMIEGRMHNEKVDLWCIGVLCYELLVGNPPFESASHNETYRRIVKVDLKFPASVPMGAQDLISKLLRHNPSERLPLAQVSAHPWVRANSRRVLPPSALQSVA
# Sequence of Protein kinase C eta type (Homo sapiens) (P24723 whole entry): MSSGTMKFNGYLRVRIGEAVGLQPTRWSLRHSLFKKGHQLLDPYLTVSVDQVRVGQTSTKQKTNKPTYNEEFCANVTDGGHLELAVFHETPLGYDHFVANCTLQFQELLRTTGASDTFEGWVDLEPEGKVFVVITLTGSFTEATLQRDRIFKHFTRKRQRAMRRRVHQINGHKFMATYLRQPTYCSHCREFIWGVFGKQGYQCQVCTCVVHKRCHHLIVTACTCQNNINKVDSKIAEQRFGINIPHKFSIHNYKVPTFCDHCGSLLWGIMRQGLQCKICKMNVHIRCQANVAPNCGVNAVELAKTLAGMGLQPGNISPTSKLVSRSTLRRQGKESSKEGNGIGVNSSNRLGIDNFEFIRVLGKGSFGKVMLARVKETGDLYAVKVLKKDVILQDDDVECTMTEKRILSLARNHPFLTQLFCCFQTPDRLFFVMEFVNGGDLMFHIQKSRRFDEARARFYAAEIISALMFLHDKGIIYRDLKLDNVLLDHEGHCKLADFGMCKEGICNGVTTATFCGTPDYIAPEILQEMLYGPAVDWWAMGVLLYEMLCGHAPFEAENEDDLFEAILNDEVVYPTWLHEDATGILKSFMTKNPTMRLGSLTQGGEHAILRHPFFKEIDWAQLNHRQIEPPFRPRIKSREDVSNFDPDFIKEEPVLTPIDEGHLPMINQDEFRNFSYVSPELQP
# Sequence of Protein kinase C theta type (Homo sapiens) (Q04759 whole entry, looked up): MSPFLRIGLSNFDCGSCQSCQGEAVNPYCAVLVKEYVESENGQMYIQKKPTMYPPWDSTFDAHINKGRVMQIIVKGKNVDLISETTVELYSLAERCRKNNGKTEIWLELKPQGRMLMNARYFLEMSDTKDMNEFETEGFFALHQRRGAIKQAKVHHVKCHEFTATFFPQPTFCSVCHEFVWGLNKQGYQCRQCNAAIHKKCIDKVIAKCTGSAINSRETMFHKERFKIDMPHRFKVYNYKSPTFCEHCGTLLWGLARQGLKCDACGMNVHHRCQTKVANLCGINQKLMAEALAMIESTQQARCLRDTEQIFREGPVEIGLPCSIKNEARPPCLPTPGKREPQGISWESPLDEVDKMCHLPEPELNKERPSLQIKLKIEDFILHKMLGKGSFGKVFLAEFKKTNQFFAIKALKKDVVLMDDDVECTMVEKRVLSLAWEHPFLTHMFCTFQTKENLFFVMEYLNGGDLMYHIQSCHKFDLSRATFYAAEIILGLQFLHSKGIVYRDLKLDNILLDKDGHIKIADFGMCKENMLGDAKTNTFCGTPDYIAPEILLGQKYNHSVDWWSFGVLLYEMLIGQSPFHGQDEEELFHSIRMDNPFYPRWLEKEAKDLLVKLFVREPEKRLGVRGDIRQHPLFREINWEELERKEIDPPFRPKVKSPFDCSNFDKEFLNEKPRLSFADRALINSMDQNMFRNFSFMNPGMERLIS
# Sequence of RAC-alpha serine/threonine-protein kinase (Homo sapiens) (P31749 whole entry): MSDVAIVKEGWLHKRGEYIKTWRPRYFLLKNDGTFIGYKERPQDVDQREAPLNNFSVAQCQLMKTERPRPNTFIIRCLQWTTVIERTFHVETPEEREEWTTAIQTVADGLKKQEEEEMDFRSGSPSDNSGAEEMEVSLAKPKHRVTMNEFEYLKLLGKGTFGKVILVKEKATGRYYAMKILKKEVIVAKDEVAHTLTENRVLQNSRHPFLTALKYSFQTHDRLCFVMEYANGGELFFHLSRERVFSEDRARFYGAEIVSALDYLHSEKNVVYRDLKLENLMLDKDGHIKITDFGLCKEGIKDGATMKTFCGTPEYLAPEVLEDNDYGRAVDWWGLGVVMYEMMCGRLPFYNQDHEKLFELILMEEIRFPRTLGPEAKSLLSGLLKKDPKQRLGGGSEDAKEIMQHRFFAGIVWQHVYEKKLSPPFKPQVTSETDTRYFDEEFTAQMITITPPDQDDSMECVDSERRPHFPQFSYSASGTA
# Sequence of RAC-beta serine/threonine-protein kinase (Homo sapiens) (P31751 whole entry): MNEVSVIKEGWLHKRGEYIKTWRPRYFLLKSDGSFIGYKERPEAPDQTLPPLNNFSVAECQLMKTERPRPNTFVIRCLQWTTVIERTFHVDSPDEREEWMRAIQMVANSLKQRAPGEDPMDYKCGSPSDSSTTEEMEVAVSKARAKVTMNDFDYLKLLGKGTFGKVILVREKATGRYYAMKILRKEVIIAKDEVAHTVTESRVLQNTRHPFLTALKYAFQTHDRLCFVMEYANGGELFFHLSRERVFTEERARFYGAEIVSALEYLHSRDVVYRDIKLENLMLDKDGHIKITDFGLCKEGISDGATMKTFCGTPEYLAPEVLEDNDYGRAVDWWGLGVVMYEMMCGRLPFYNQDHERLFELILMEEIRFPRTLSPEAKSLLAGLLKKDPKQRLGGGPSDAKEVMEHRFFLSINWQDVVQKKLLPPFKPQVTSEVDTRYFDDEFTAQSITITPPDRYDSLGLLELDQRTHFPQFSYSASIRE
# Sequence of RAC-gamma serine/threonine-protein kinase (Homo sapiens) (Q9Y243 whole entry): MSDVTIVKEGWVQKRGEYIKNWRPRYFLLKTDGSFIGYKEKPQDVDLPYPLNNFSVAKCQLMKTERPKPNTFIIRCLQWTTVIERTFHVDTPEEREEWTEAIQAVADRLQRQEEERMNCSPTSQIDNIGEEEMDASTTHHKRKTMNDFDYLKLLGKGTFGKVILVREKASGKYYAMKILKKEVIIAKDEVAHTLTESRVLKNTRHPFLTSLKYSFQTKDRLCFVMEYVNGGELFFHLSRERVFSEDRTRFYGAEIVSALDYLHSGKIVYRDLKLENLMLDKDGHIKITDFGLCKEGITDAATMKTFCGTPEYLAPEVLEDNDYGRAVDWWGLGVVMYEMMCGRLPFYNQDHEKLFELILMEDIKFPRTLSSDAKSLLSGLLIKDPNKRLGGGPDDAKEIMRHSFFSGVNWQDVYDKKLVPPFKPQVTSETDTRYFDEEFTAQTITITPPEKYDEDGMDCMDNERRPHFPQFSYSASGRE
# Sequence of Protein kinase C delta type (Homo sapiens) (Q05655 whole entry, looked up): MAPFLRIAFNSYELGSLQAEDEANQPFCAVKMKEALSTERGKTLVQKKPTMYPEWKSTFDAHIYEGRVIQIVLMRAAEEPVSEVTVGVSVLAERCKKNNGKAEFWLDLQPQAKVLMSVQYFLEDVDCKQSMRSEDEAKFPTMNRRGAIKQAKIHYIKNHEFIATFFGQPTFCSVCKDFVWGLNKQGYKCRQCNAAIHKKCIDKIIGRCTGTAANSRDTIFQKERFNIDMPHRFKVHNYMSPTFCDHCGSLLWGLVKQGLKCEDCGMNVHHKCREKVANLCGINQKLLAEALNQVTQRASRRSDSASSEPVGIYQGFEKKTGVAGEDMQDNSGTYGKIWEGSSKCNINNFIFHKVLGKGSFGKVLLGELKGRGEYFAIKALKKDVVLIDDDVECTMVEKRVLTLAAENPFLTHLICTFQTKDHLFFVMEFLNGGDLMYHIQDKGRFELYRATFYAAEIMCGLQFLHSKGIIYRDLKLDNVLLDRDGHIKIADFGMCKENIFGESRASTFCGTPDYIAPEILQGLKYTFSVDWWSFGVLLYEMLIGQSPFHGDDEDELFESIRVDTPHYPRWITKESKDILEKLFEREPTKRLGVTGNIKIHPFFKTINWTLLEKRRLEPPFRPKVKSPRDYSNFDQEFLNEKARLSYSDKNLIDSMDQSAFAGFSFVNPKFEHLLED
structure (smiles),measurement,setting,value
NC(=O)Nc1sc(-c2ccc(F)cc2)cc1C(N)=O,inhibition,[1],> 25%
same,inhibition,[2],Active
same,inhibition,[3],> 25%
CN(C)CCCn1cc(C2=C(c3c[nH]c4ccccc34)C(=O)NC2=O)c2ccccc21,inhibition,[2],inactive
same,inhibition,[4],inactive
same,inhibition,[5],inactive
Fc1ccc(Cl)cc1-c1nc(Nc2ccncc2)c2nccnc2n1,inhibition,[6],> 25%
same,inhibition,[2],> 25%
same,inhibition,[7],> 25%
same,inhibition,[8],> 25%
same,inhibition,[5],> 25%
same,inhibition,[9],> 25%
O=C1NC(=O)c2c1c1c3ccccc3n3c1c1c2c2ccccc2n1C1CCC3O1,inhibition,[10],> 60%
Cn1cc(C2=C(c3cn(CCCSC(=N)N)c4ccccc34)C(=O)NC2=O)c2ccccc21,inhibition,[2],47%
same,inhibition,[11],47%
same,inhibition,[8],47%
same,inhibition,[4],47%
same,inhibition,[5],47%
O=S(=O)(NCCNC/C=C/c1ccc(Br)cc1)c1cccc2cnccc12,inhibition,[2],20%
same,inhibition,[12],> 65%
same,inhibition,[13],20%
same,inhibition,[14],> 65%
same,inhibition,[10],20%
same,inhibition,[5],20%
O=S(=O)(c1cccc2c(Cl)cccc12)N1CCCNCC1,inhibition,[12],inactive
O=S(=O)(c1cccc2c(O)nccc12)N1CCCNCC1,inhibition,[12],Active
O=C1NC(=O)c2c1c1c3ccccc3[nH]c1c1[nH]c3ccccc3c21,inhibition,[6],inactive
same,inhibition,[7],inactive
same,inhibition,[11],inactive
same,inhibition,[8],inactive
same,inhibition,[4],inactive
same,inhibition,[9],inactive
O=S(=O)(c1cccc2cnccc12)N1CCCNCC1,inhibition,[12],Active
same,inhibition,[14],Active
COc1cc2ncn(-c3cc(OCc4ccccc4C(F)(F)F)c(C(N)=O)s3)c2cc1OC,inhibition,[1],> 25%
same,inhibition,[3],> 25%
Cc1ccc(-c2nn(C(C)(C)C)c3ncnc(N)c23)cc1,inhibition,[15],32%
same,inhibition,[16],> 40%
same,inhibition,[14],19%
CC(C)(C)n1nc(-c2ccc(Cl)cc2)c2c(N)ncnc21,inhibition,[15],32%
same,inhibition,[16],> 40%
same,inhibition,[14],19%
CO[C@@H]1[C@H](N(C)C(=O)c2ccccc2)C[C@H]2O[C@]1(C)n1c3ccccc3c3c4c(c5c6ccccc6n2c5c31)C(=O)NC4,inhibition,[16],Active
C[C@@H](N)[C@H]1CC[C@H](C(=O)Nc2ccncc2)CC1,inhibition,[12],Active
COc1cc2c(Nc3ccc(NC(=O)c4ccccc4)cc3)ncnc2cc1OCCCN1CCOCC1,inhibition,[1],> 50%
same,inhibition,[3],> 50%
Cc1[nH]c(/C=C2\C(=O)Nc3ccc(S(=O)(=O)Cc4c(Cl)cccc4Cl)cc32)c(C)c1C(=O)N1CCC[C@@H]1CN1CCCC1,inhibition,[1],> 25%
same,inhibition,[3],> 25%
O=C1NC(=O)c2cc(Nc3ccc(F)cc3)c(Nc3ccc(F)cc3)cc21,inhibition,[15],30%
same,inhibition,[4],22%
O=C(c1ccc(Nc2nccc(-c3cc4ccccc4s3)n2)cc1)N1CCC(N2CCCC2)CC1,inhibition,[1],> 29%
same,inhibition,[2],83%
same,inhibition,[12],> 29%
same,inhibition,[13],> 60%
same,inhibition,[10],> 60%
same,inhibition,[8],> 29%
same,inhibition,[5],> 29%
